An excerpt weighted towards active compounds, which were near 1.7% of everything screened.
CFTR F508del cor = F508del CFTR correction, initial screen, CFBE line, single point | CFBE cells, YFP halide quenching; stimulated with forskolin plus potentiator P3; % fluorescence drop versus neutral controls | activity (quench increase), % at 7.58 µM | 0.36% of 350,000 active;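 active = mean added fluorescence quench of at least 8% versus neutral control, with both replicates also reaching 8%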;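 also: cells transiently co-express mutant CFTR-F508del with the halide-sensitive YFP; corrector assay measuring rescue of mutant channel to the surface after 24 h compound exposure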
Ecoli rRNA inh = reduced GFP signal of wild-type E. coli, primary screen, bacterial rRNA inhibitor project, GFP/RFP fluorescence, OD600, single point; E. coli WT GFP vs humanized-ribosome RFP mutants, 24 h; hits give low values; DMSO median 0, no signal -100; GFP signal change (wild-type ribosome), % (no concentration beside the values); 1.6% of 350,000 active; AID 720706, 2013;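 active = significant combined selectivity score with lowered wild-type GFP, culture density cut under 30%, mutant RFP and density less affected; inactive = any of these conditions unmet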
Cneo AK release = Cryptococcus neoformans cell lysis inducers, primary screen, AK release luminescence, single concentration; C. neoformans lysis, adenylate kinase release luminescence, 4 h; normalised: neutral wells 0, clomiphene wells 100; lysis activity, % at 15 µM; 0.2% of 360,000 active; AID 651654, 2012;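 active = mean lysis activity across replicates of at least 80%, whatever share of replicates individually reach that level; inactive = mean lysis activity below 80%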
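Test system: log-phase Cryptococcus neoformans yeast cells. Input: 5 × 10^6 yeast cells/mL. Medium: fresh YPD growth medium. Doses: single dose. Incubation: static 4 h at 37 °C with compound, 1 h detection. Measured by: luminescent adenylate kinase detection reagent. Read-out: signal increase indicating cell lysis. Benchmarks: Clomiphene.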
CaV13 ICDI inh = Primary screen for inhibitors of IQ motif and Ca2+-dependent inactivation inhibitor domain binding in CACNA1D, Förster resonance energy transfer in living cells, …; HEK cells, CFP/YFP FRET ICDI-IQ, plate reader, 10 min; percent FRET-ratio fall versus neutral wells; inhibition, % at 12.3 µM; 0.098% of 340,000 active; AID 743397;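 active = mean replicate inhibition of at least 30% and at least 1% of replicates passing that level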
Large screens that a line does not name were inactive.

O=C(Nc1ccccc1C(=O)N1CCCC1)c1ccccc1	none
Cc1ccc(-n2c(C(C)C)nc3oc4ccccc4c(=O)c3c2=O)cc1	Ecoli rRNA inh -32 (no result: Cneo AK release)
COCC#Cc1ccc2c(c1)O[C@H](CN(C)S(=O)(=O)c1ccc(OC)cc1)[C@H](C)CN([C@H](C)CO)S2(=O)=O	Cneo AK release 87 (no result: CaV13 ICDI inh)
Cc1cccc(NC(=O)/C(C#N)=C/c2ccccc2Cl)n1	Ecoli rRNA inh -22
COc1ccc(S(=O)(=O)NCCSc2ccc(Cl)cc2)cc1OC	Ecoli rRNA inh -38
Cc1noc(C)c1NC(=O)N(C)C[C@@H]1OCCCC[C@H](C)Oc2ccc(NC(=O)C3CCCCC3)cc2C(=O)N([C@H](C)CO)C[C@H]1C	none (no result: CaV13 ICDI inh)
COCC(=O)N1CC(=O)N2[C@@H](CO)[C@H](c3ccc(C#CC(C)C)cc3)[C@@H]2C1	none (no result: Cneo AK release, CaV13 ICDI inh)
CNc1ccc(C=C2C=Cc3ccccc32)cc1	Ecoli rRNA inh -19.5 (no result: Cneo AK release)
COc1ccc(-c2c[n+](CC(=O)N3c4ccccc4Sc4ccccc43)c3n2CCC3)cc1	Ecoli rRNA inh -45 (no result: Cneo AK release)
COc1ccc2c3c([nH]c2c1)[C@H](CO)N(Cc1ccccc1)CC31CCN(C(=O)c2cccnc2)CC1	none (no result: CFTR F508del cor, Cneo AK release, CaV13 ICDI inh)
C[C@@H]1CN([C@H](C)CO)C(=O)Cc2cc(NS(=O)(=O)c3ccc(F)cc3)ccc2O[C@@H]1CN(C)C(=O)Nc1ccccc1	none (no result: CaV13 ICDI inh)
C[C@@H]1CCCCO[C@@H](CN(C)Cc2ccc(C(F)(F)F)cc2)[C@H](C)CN([C@@H](C)CO)C(=O)c2cc(NS(=O)(=O)c3ccc(F)cc3)ccc2O1	none (no result: CaV13 ICDI inh)
CCOC(=O)c1sc(=S)n(C)c1NC(=O)c1cccc(Br)c1	Ecoli rRNA inh -48.7
Cc1cc(N/N=C/c2cccc(F)c2)nc(NCc2ccccc2)n1	none (no result: Cneo AK release)
COc1cccc(Cl)c1NC(=O)N1CCN(c2ccnc3cc(Cl)ccc23)CC1	Ecoli rRNA inh -31.7 (no result: Cneo AK release)
CC(=O)N(C)C[C@H]1Oc2ncc(C#CCC3CCCC3)cc2C(=O)N([C@@H](C)CO)C[C@H]1C	none (no result: CaV13 ICDI inh)
CCc1ccc2c(CN3CCC(C(=O)OC)CC3)cc(=O)oc2c1	Ecoli rRNA inh -22
CCCNC(=O)C[C@H]1C[C@H]2c3cc(NC(=O)Nc4ccc(OC)cc4)ccc3O[C@H]2[C@@H](CO)O1	Cneo AK release 89.7 (no result: CaV13 ICDI inh)
O=C(NN=Cc1c(O)ccc2ccccc12)c1ccc2c(c1)OCO2	none
COC(=O)C(Cc1ccccc1)NC(=O)c1ccc(C)cc1 (stereo not drawn)	none (no result: Cneo AK release)
CO[C@@H]1CN(C)C(=O)c2cc(NS(C)(=O)=O)ccc2OC[C@H](C)N(S(C)(=O)=O)C[C@@H]1C	none (no result: Cneo AK release, CaV13 ICDI inh)
Cc1ccc(Cl)cc1N1CCN(C(=O)c2cn(C)c(=O)c3c2c2ccccc2n3C)CC1	CFTR F508del cor 10
OC(c1ccc(Cl)cc1)c1nccc2ccccc12 (stereo not drawn)	Ecoli rRNA inh -21.9
O=C(O)CC1(CC(=O)Nc2ccc3ccccc3c2)CCCCC1	none (no result: CFTR F508del cor, Ecoli rRNA inh)
CCOC(=O)c1nc(C)sc1-c1ccnn1S(=O)(=O)c1cccc(Cl)c1	Ecoli rRNA inh -28.8 (no result: Cneo AK release)
C#CCN(C(=O)c1ccc(OC2CCN(C(=O)CCOC)CC2)cc1)C1CCCCC1	Cneo AK release 103
C[C@@H]1CN([C@@H](C)CO)C(=O)c2cc(-c3ccncc3)cnc2O[C@H]1CN(C)Cc1ccc(Oc2ccccc2)cc1	none (no result: CaV13 ICDI inh)
C[C@@H]1CCCCO[C@@H](CN(C)C(=O)Nc2ccc(F)cc2)[C@H](C)CN([C@@H](C)CO)C(=O)c2cc(NC(=O)CCCN(C)C)ccc2O1	none (no result: CaV13 ICDI inh)
O=C1N[C@@H](c2ccccc2)COCc2cn(nn2)CC[C@H]1Cc1ccc(-c2ccccc2)cc1	none (no result: CFTR F508del cor, Cneo AK release, CaV13 ICDI inh)
CNC[C@@H]1Oc2ncccc2C(=O)N(C)C[C@H]1C	none (no result: CFTR F508del cor, Cneo AK release, CaV13 ICDI inh)
CC(=O)Nc1ccc(/C(N=Nc2ccccc2)=N/N=C(N)N)cc1	Ecoli rRNA inh -20.1 (no result: Cneo AK release)
CN(C)C(=O)c1ccc(-c2cccc(-c3nc(C(=O)NC4CCC4)cc4c3[C@H](CCO)N([S@@](=O)C(C)(C)C)C4)c2)cc1	none (no result: CaV13 ICDI inh)
CCCc1nc2oc3ccccc3c(=O)c2c(=O)n1-c1ccccc1	Ecoli rRNA inh -30
CN1C(=O)c2cc(NC(=O)C3CC3)ccc2OC[C@@H]2O[C@H](CC(=O)NC3CCC3)CC[C@@H]21	none (no result: CaV13 ICDI inh)
C[C@H]1CN([C@@H](C)CO)C(=O)Cc2cc(NC(=O)c3ccncc3)ccc2O[C@H]1CN(C)S(=O)(=O)c1ccc(F)cc1	none (no result: CaV13 ICDI inh)
CCCNC(=O)Nc1ccc2c(c1)C(=O)N(C)C[C@@H](OC)[C@@H](C)CN(C(=O)C1CCC1)[C@@H](C)CO2	none (no result: CaV13 ICDI inh)
COCCNC(=O)C[C@@H]1CC[C@@H]2[C@H](COC[C@@H](O)CN2S(=O)(=O)c2ccccc2C)O1	Cneo AK release 90.7 (no result: CaV13 ICDI inh)
CCC(=O)N(C)C[C@H]1Oc2cc(C#CC(C)(C)O)ccc2S(=O)(=O)N([C@H](C)CO)C[C@@H]1C	Cneo AK release 101 (no result: CaV13 ICDI inh)
Cc1ccc(/C=N/n2cnnc2)s1	none (no result: CFTR F508del cor, Ecoli rRNA inh)
N#Cc1c(-c2ccncc2)c2c([nH]c1=O)-c1ccccc1OC2	none (no result: Ecoli rRNA inh, Cneo AK release)
O=C(Nc1cccc(Cl)c1)c1cccc(Oc2ccc([N+](=O)[O-])cc2Cl)c1	none
CCOC(=O)c1c(NC(=O)c2c(Br)cnn2C)c(C#N)nn1-c1ccccc1	Ecoli rRNA inh -29
COc1ccc(C#Cc2ccc3c(c2)O[C@H](CN(C)C(C)=O)[C@H](C)CN([C@H](C)CO)S3(=O)=O)cc1	none (no result: CaV13 ICDI inh)
CN1CCN(CC#CCn2c3ccccc3c3ccccc32)CC1	Ecoli rRNA inh -33.6
Cn1c(=O)n(C)c2cc([N+](=O)[O-])c(N3CCN(C(=O)C(C)(C)C)CC3)cc21	Ecoli rRNA inh -23 (no result: Cneo AK release)
COc1ccccc1N(CC(=O)NCCSc1ccccc1)S(C)(=O)=O	none (no result: CFTR F508del cor, Ecoli rRNA inh)
Nc1ccccc1SC(CC(=O)c1ccccc1)c1ccc([N+](=O)[O-])cc1 (stereo not drawn)	Ecoli rRNA inh -20.1
COCCNC(=O)C[C@H]1CC[C@@H]2[C@H](COC[C@H](O)CN2S(=O)(=O)c2ccccc2C)O1	Cneo AK release 103.0 (no result: CaV13 ICDI inh)
CCOC(=O)/C(=N\Nc1ccccc1)P(=O)(c1ccccc1)c1ccccc1	Ecoli rRNA inh -36.8
COC(=O)C1=CN(CC2CCCO2)C=C(C(=O)OC)C1c1cccc(O)c1 (stereo not drawn)	CaV13 ICDI inh 83 (no result: Cneo AK release)
O=C(CSc1ncc(-c2ccccc2)[nH]1)Nc1ccccc1	Ecoli rRNA inh -32
CN(Cc1c(C(=O)N/N=C/c2ccc(O)cc2)nnn1-c1nonc1N)c1ccccc1	Ecoli rRNA inh -27.3

Source: PubChem BioAssay
